Values after ≈ are worked out from the molar mass of the structure shown.
Assays:
Mus musculus [1] = test: Evaluated for its inhibitory effects on 12-O-tetradecanoylphorbol-13-acetate (TPA) -induced edema in mouse ear at a dose of 100 ug/site; format: functional
Method in brief: (§1)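 Male ICR mice, 30–40 g, 10–15 per group. Test compound applied in 25 μL acetone/pyridine/water 97:2:1 containing TPA (200 μg/mL) to the inner surface of one ear. Killed with CO2 5 h later; 6-mm ear punch weighed wet for edema. ED50 taken from three-point dose titration curves.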

Rattus norvegicus [2] = organism: Rattus norvegicus; test: Inhibitory effects on passive cutaneous anaphylaxis in rats at a dose of 1 mg/site; format: functional
Method in brief: (§2)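 Male SD rats, eight per group, sensitized intradermally at two dorsal sites with 0.05 mL anti-ovalbumin rat IgE serum diluted 1:8 in 0.9% saline. Compound applied topically to those sites 5 h before iv challenge 48 h later with 2 mg ovalbumin plus 5 mg Evans blue in 1 mL. Extravasated dye measured 30 min later; percent inhibition versus control group.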

Rattus norvegicus [3] = organism: Rattus norvegicus; test: Evaluated for its antioxidative effect using the thiobarbituric acid (TBA) method in rat; format: functional
Method in brief: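 Test sample in 67 mM phosphate buffer pH 7.4 mixed with 10% male Wistar rat (300–400 g) forebrain homogenate. Shaken 1 h at 37 °C, deproteinated with 20% TCA. Supernatant heated 10 min at 100 °C with 1.2% thiobarbiturate; absorbance read at 532 nm.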

Mus musculus [4] = test: Inhibitory effects on arachidonic acid (AA) induced mouse ear edema at a dose of 100 ug/ear; format: functional
Method in brief: (§3)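 Male ICR mice (30–40 g, 10–15 per group). Compound in 25 μL acetone/pyridine/water 97:2:1 with arachidonic acid (50 mg/mL) applied to inner surface of one ear. After 1 h, CO2 sacrifice, 6-mm disk punched, edema measured as change in wet weight versus controls.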

Mus musculus [5] = organism: Mus musculus; test: Inhibitory effects on delayed type hypersensitive reaction in mouse ears at a dose of 300 ug/site; format: functional
Method in brief: (§4)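 ICR mice, 10 or 12 per group, sensitized by abdominal swabbing with 0.1 mL antigen in acetone (7% picryl chloride or 1% OXA). DTH response assessed in mouse ears.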

Cavia porcellus [6] = test: Compound was evaluated for maximization test in guinea pigs and the edema was observed for the experiment 3; format: functional
Method in brief: (§5)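 Maximization test in guinea pigs with the dorsal neck region clipped and then shaved. Skin reactions were read at 24 and 48 h. Erythema was graded 0–4 and edema 0–3, and values are counts of animals at each grade. Groups held 6 animals, or 4 in the control-paired group.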

Cavia porcellus [7] = test: Compound was evaluated for maximization test in guinea pigs and the edema was observed for the experiment 1; format: functional; method in brief: as §5
Cavia porcellus [8] = organism: Cavia porcellus; test: Compound was evaluated for maximization test in guinea pigs and the erythema was observed for the experiment 1; format: functional; method in brief: as §5
Cavia porcellus [9] = organism: Cavia porcellus; test: Compound was evaluated for maximization test in guinea pigs and the erythema was observed for the experiment 4;0/2; format: functional; method in brief: as §5
Cavia porcellus [10] = organism: Cavia porcellus; test: Compound was evaluated for maximization test in guinea pigs and the erythema was observed for the experiment 3;1/2; format: functional; method in brief: as §5
Cavia porcellus [11] = test: Compound was evaluated for maximization test in guinea pigs and the edema was observed for the experiment 0; format: functional; method in brief: as §5
Cavia porcellus [12] = organism: Cavia porcellus; test: Compound was evaluated for maximization test in guinea pigs and the erythema was observed for the experiment 2;3/0; format: functional; method in brief: as §5
Cavia porcellus [13] = organism: Cavia porcellus; test: Compound was evaluated for maximization test in guinea pigs and the erythema was observed for the experiment 0; format: functional; method in brief: as §5
Cavia porcellus [14] = test: Compound was evaluated for maximization test in guinea pigs and the edema was observed for the experiment 2;4/4; format: functional; method in brief: as §5
Oryctolagus cuniculus [15] = organism: Oryctolagus cuniculus; test: Compound was evaluated for primary irritation test by applying at the intact site and the average score was reported. Number of animals tested =6; format: toxicity, organism-based; details: rabbit, in vivo, topical_or_ocular
Method in brief: (§6)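 Rabbit backs shaved and depilated; 0.5 g compound applied to four sites (two intact, two abraded) under gauze for 24 h. Sites examined grossly 24 and 72 h after removing covering; scored by Draize method.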

Oryctolagus cuniculus [16] = organism: Oryctolagus cuniculus; test: Compound was evaluated for primary irritation test by applying at the abraded site and the average score was reported. Number of animals tested =6; format: toxicity, organism-based; details: rabbit, in vivo, topical_or_ocular; method in brief: as §6
Rattus norvegicus [17] = organism: Rattus norvegicus; test: Compound was evaluated for its inhibitory effects on passive cutaneous anaphylaxis in rats at a dose of 2.5 mg/site; format: functional; method in brief: as §2
Mus musculus [18] = test: Compound was evaluated for its inhibitory effects on arachidonic acid induced ear edema at a dose of 100 (ug / ear); format: functional; method in brief: as §3
Mus musculus [19] = test: Compound was evaluated for its inhibitory effects on 12-O-tetradecanoylphorbol-13-acetate -induced edema; format: functional; method in brief: as §1
Mus musculus [20] = organism: Mus musculus; test: Compound was evaluated for its effective dose to inhibit oxazolone- induced delayed type hypersensitivity; format: functional; method in brief: as §4
Mus musculus [21] = organism: Mus musculus; test: Compound was evaluated for its effective dose to inhibit picryl chloride induced delayed type hypersensitivity; format: functional; method in brief: as §4
Rattus norvegicus [22] = organism: Rattus norvegicus; test: Compound was evaluated for its inhibitory effects on passive cutaneous anaphylaxis in rats at a dose of 1 mg/site; format: functional; method in brief: as §2
Oryctolagus cuniculus [23] = organism: Oryctolagus cuniculus; test: Compound was evaluated for primary irritation test by applying at the intact site and the average score was reported. Number of animals tested =6.; format: toxicity, organism-based; details: rabbit, in vivo, topical_or_ocular; method in brief: as §6
Mus musculus [24] = organism: Mus musculus; test: Compound was evaluated for its effective dose to inhibit oxazolone- induced delayed type hypersensitivity
Rattus norvegicus [25] = organism: Rattus norvegicus; test: Compound was evaluated for its inhibitory effects on passive cutaneous anaphylaxis in rats at a dose of 2.5 (mg / site).; format: functional; method in brief: as §2
Mus musculus [26] = organism: Mus musculus; test: Compound was evaluated for its effective dose to inhibit picryl chloride induced delayed type hypersensitivity.
Mus musculus [27] = test: Compound was evaluated for its inhibitory effects on 12-O-tetradecanoylphorbol-13-acetate -induced edema.
Rattus norvegicus [28] = organism: Rattus norvegicus; test: Compound was evaluated for its inhibitory effects on passive cutaneous anaphylaxis in rats at a dose of 1 (mg / site).; format: functional; method in brief: as §2
Mus musculus [29] = test: Compound was evaluated for its inhibitory effects on arachidonic acid induced ear edema at a dose of 100 (ug / ear)
Mus musculus [30] = test: Compound was evaluated for its inhibitory effects on 12-O-tetradecanoylphorbol-13-acetate (TPA) -induced edema in mouse ear at a dose of 100 ug/site; format: functional; method in brief: as §1
Mus musculus [31] = organism: Mus musculus; test: Compound was evaluated for its inhibitory effects on delayed type hypersensitive reaction in mouse ears at a dose of 300 ug/site; format: functional; method in brief: as §4
Mus musculus [32] = test: Compound was evaluated for its inhibitory effects on arachidonic acid (AA) induced mouse ear edema at a dose of 100 ug/ear; format: functional; method in brief: as §3

Compound | Inhibition (Mus musculus [1]) [%] | Inhibition (Rattus norvegicus [2]) [%] | IC50 (Rattus norvegicus [3]) [µg/mL] | Inhibition (Mus musculus [4]) [%] | Inhibition (Mus musculus [5]) [%] | other results
Cc1ccc(O)c(NCCCN2CCCN(C(c3ccccc3)c3ccc(Cl)cc3)CC2)c1 (stereo not given) | 87 | 36.4 | 0.013 (≈ 0.028 µM) | 50.3 |  | 
Cc1ccc(O)c(N(CCCN2CCC(C(O)(c3ccccc3)c3ccc(Cl)cc3)CC2)C(C)C)c1 (stereo not given) | 89.3 | 48.3 | 1 (≈ 1.97 µM) | 48.5 | 18.7 | 
O=[N+]([O-])c1ccc(Cl)c([N+](=O)[O-])c1 |  |  |  |  |  | Edema (Cavia porcellus [6]): 0; Edema (Cavia porcellus [7]): 0; Erythema (Cavia porcellus [8]): 0; Erythema (Cavia porcellus [9]): 0; Erythema (Cavia porcellus [10]): 1; Edema (Cavia porcellus [11]): 0; Erythema (Cavia porcellus [12]): 3; Erythema (Cavia porcellus [13]): 0; Edema (Cavia porcellus [14]): 4
Cc1ccc(O)c(N(CCCN2CCC(C(O)(c3ccccc3)c3ccccc3)CC2)C(C)C)c1 | 39.2 |  | 0.79 (≈ 1.67 µM) |  |  | 
Cc1ccc(O)c(NCCCN2CCN(C(c3ccccc3)c3ccc(Cl)cc3)CC2)c1 (stereo not given) |  | 48.5 | 0.12 (≈ 0.267 µM) | 67.7 | 62 | Average score (Oryctolagus cuniculus [15]): 0; Average score (Oryctolagus cuniculus [16]): 0
Cc1ccc(O)c(NCCCN2CCN(C(c3ccc(F)cc3)c3ccc(F)cc3)CC2)c1 |  | 31.7 | 0.1 (≈ 0.221 µM) | 51 | 79.2 | Inhibition (Rattus norvegicus [17]): 51.9%; Average score (Oryctolagus cuniculus [15]): 0; ED50 (Mus musculus [18]): 107.9 µg/mL (≈ 239 µM); ED50 (Mus musculus [19]): 47 µg/mL (≈ 104 µM); ED50 (Mus musculus [20]): 47.8 µg/mL (≈ 106 µM); Average score (Oryctolagus cuniculus [16]): 0; ED50 (Mus musculus [21]): 52.9 µg/mL (≈ 117 µM)
Cc1ccc(O)c(N(CCCN2CCN(C(c3ccc(F)cc3)c3ccc(F)cc3)CC2)C(C)C)c1 | 24.2 |  | 1.2 (≈ 2.43 µM) |  |  | 
Cc1ccc(O)c(NCCCN2CCC(OC(c3ccc(F)cc3)c3ccc(F)cc3)CC2)c1 | 61.8 | 39 | 0.028 (≈ 0.06 µM) | 49.8 | 59.3 | 
Cc1ccc(O)c(N(CCCN2CCN(C(c3ccccc3)c3ccccc3)CC2)C(C)C)c1 | 42.6 |  | 0.29 (≈ 0.634 µM) |  |  | 
Cc1ccc(O)c(NCCN2CCN(C(c3ccccc3)c3ccccc3)CC2)c1 | 75.3 | 32.8 | 0.045 (≈ 0.112 µM) | 48.1 | 62 | 
Cc1ccc(O)c(N(C)CCCN2CCN(C(c3ccccc3)c3ccc(Cl)cc3)CC2)c1 (stereo not given) | 51.8 |  | 0.27 (≈ 0.582 µM) |  |  | 
Cc1ccc(O)c(N(C)CCCN2CCN(C(c3ccccc3)c3ccccc3)CC2)c1 | 50.9 |  | 0.3 (≈ 0.698 µM) |  |  | 
CC(C)(C)c1ccc(O)c(NCCCN2CCN(C(c3ccccc3)c3ccc(Cl)cc3)CC2)c1 (stereo not given) | 82.4 | 12.6 | 0.068 (≈ 0.138 µM) | 38 | 60.6 | 
CC(C)N(CCCN1CCN(C(c2ccccc2)c2ccc(Cl)cc2)CC1)c1cc(C(C)(C)C)ccc1O (stereo not given) | 40.3 |  | 0.39 (≈ 0.73 µM) |  |  | 
Cc1ccc(O)c(NCCCN2CCN(C(c3ccc(Cl)cc3)c3ccc(Cl)cc3)CC2)c1 | 58.2 |  | 0.48 (≈ 0.991 µM) |  |  | 
Cc1ccc(O)c(NCCCN2CCN(C(c3ccccc3)c3ccccc3)CC2)c1 |  | 11.2 | 0.038 (≈ 0.0914 µM) | 51 | 79.3 | 
Cc1ccc(O)c(N(CCCN2CCN(C(c3ccccc3)c3ccc(Cl)cc3)CC2)C(C)C)c1 (stereo not given) | 44.4 |  | 0.44 (≈ 0.894 µM) |  |  | 
Cc1ccc(O)c(N(CCCN2CCN(C(c3ccc(Cl)cc3)c3ccc(Cl)cc3)CC2)C(C)C)c1 | 26.4 |  | 2.2 (≈ 4.18 µM) |  |  | 
Cc1ccc(O)c(NCCCN2CCC(OC(c3ccccc3)c3ccccc3)CC2)c1 |  |  | 0.036 (≈ 0.0836 µM) | 61.8 | 28.1 | Inhibition (Rattus norvegicus [22]): 28.3%
Cc1ccc(O)c(NCCCN2CCC(C(O)(c3ccc(F)cc3)c3ccc(F)cc3)CC2)c1 | 86.9 | 25.4 | 0.025 (≈ 0.0536 µM) |  |  | 
Cc1ccc(O)c(NCCCN2CCC(C(O)(c3ccccc3)c3ccc(Cl)cc3)CC2)c1 (stereo not given) | 97.5 | 39.2 | 0.041 (≈ 0.0882 µM) | 43.7 | 80.4 | Average score (Oryctolagus cuniculus [15]): 0; Average score (Oryctolagus cuniculus [16]): 0
Cc1ccc(O)c(NCCCN2CCC(C(O)(c3ccccc3)c3ccccc3)CC2)c1 | 89 | 36.8 | 0.029 (≈ 0.0673 µM) | 61.5 | 77 | Average score (Oryctolagus cuniculus [23]): 0; Average score (Oryctolagus cuniculus [16]): 0
Cc1ccc(O)c(NCCCN2CCC(OC(c3ccccc3)c3ccc(Cl)cc3)CC2)c1 (stereo not given) | 86 | 26 | 0.084 (≈ 0.181 µM) | 53.6 | 31.3 | 
C[C@]12CCC(=O)C=C1CCC1[C@@H]2[C@@H](O)C[C@@]2(C)[C@H]1CC[C@]2(O)C(=O)CO (single isomer, unassigned) [HYDROCORTISONE] |  |  |  |  |  | ED50 (Mus musculus [24]): 3.43 µg/mL (≈ 9.46 µM); Inhibition (Rattus norvegicus [25]): -16.4%; ED50 (Mus musculus [26]): 1.2 µg/mL (≈ 3.31 µM); ED50 (Mus musculus [27]): 6.69 µg/mL (≈ 18.5 µM); Inhibition (Rattus norvegicus [28]): 6.99%; ED50 (Mus musculus [29]): 3.09 µg/mL (≈ 8.52 µM)
Cc1c(C)c2c(c(C)c1O)CC[C@@](C)(CCC[C@H](C)CCC[C@H](C)CCCC(C)C)O2 [ALPHA-TOCOPHEROL] |  |  | 0.87 (≈ 2.02 µM) |  |  | 
CN(C)CCOC(c1ccccc1)c1ccccc1 [DIPHENHYDRAMINE] |  | 27.9 |  |  |  | Inhibition (Rattus norvegicus [17]): 52.8%; ED50 (Mus musculus [30]): >300 µg/mL; ED50 (Mus musculus [31]): >300 µg/mL; ED50 (Mus musculus [32]): >300 µg/mL
CC(C(=O)O)c1ccc(C(=O)c2cccs2)cc1 (stereo not given) [SUPROFEN] |  | -0.7 |  |  |  | Inhibition (Rattus norvegicus [17]): 16.9%; ED50 (Mus musculus [30]): 123.2 µg/mL (≈ 473 µM); ED50 (Mus musculus [31]): >300 µg/mL; ED50 (Mus musculus [32]): 15.4 µg/mL (≈ 59.2 µM)
